Assay results from ChEMBL document CHEMBL4425111, “Optically Pure, Structural, and Fluorescent Analogues of a Dimeric Y4 Receptor Agonist Derived by an Olefin Metathesis Approach” (J Med Chem, 2016).

What was measured:
[1] = biological target: T1, Neuropeptide Y receptor type 4 (Homo sapiens, UniProt P50391); experiment: Displacement of [Lys2(sCy5),Arg4]-BVD-15 from C-terminal GFP-tagged neuropeptide Y4R (unknown origin) expressed in human 293TR cells measured after 30 mins by fluorescence analysis; assay type: cell-based
T1 sequence (P50391 whole entry): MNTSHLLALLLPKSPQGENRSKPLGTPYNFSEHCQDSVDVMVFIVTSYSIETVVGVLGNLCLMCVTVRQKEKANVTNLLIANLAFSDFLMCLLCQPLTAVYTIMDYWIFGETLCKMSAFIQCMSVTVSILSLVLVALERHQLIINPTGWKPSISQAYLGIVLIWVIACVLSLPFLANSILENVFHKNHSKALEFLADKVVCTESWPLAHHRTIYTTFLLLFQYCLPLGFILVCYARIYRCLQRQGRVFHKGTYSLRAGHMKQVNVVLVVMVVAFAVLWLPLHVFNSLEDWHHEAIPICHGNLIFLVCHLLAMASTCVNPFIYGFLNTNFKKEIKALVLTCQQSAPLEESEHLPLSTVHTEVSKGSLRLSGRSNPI

[2] = biological target: T1, Neuropeptide Y receptor type 4; experiment: Agonist activity at GFP-tagged neuropeptide Y4R (unknown origin) expressed in HEK293T cells assessed as beta-arrestin2 recruitment measured after 60 mins by H33342 staining-based imaging method; assay type: cell-based
[3] = biological target: T1, Neuropeptide Y receptor type 4; experiment: Agonist activity at GFP-tagged neuropeptide Y4R (unknown origin) expressed in HEK293T cells assessed as beta-arrestin2 recruitment measured after 60 mins by H33342 staining-based imaging method relative to PP; assay type: cell-based
How it was run: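 Y4R–β-arrestin2 BiFC cell lines were seeded on poly-D-lysine plates and tested 24 h later. Ligands (10^-10–10^-6 M, duplicate wells) were applied in HBSS/0.1% BSA for 60 min at 37°C. Cells were fixed with 3% paraformaldehyde (10 min, 21°C) and nuclei stained with H33342. Confocal images were taken at 405/488 nm, and internal YFP granules ≥3 µm were counted against vehicle or 100 nM PP thresholds.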

Homo sapiens = organism: Homo sapiens; experiment: Selectivity ratio of IC50 for GFP-tagged neuropeptide Y1R (unknown origin) expressed in HEK293T cells to IC50 for C-terminal GFP-tagged neuropeptide Y4R (unknown origin) expressed in human 293TR cells; assay type: cell-based
How it was run: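 Whole-cell competition binding used tetracycline-induced 293TR cells expressing Y1-GFP or Y4-GFP. Cells were exposed to competitor for 2 min, then to sCy5-labelled tracer (10 nM for Y1R, 100 nM for Y4R) for 30 min at 37°C.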

[4] = Cellular uptake in human 293T-rex cells expressing C-terminal GFP-tagged neuropeptide Y4R measured after 30 mins by fluorescence analysis; assay type: ADME, cell-based; settings: hek-293t, 0.5 h
How it was run: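 293TR Y4-GFP cells, induced with 1 µg/ml tetracycline for 18–21 h, were incubated with sCy5-labelled peptide for 30 min at 37°C in HBSS/0.1% BSA with H33342. Controls were uninduced cells and 1 µM PP competition. Surface and intracellular sCy5 fluorescence was imaged by confocal platereader.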

[5] = biological target: T1, Neuropeptide Y receptor type 4; experiment: Agonist activity at GFP-tagged neuropeptide Y4R (unknown origin) expressed in HEK293T cells assessed as beta-arrestin2 recruitment at 1 uM measured after 60 mins by H33342 staining-based imaging method relative to PP; assay type: cell-based
How it was run: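 Y4R–β-arrestin2 BiFC cells were stimulated in HBSS/0.1% BSA for 60 min at 37°C, then fixed with 3% paraformaldehyde and stained with H33342. Complemented YFP was imaged by confocal platereader and quantified by granularity analysis with vehicle or 100 nM PP controls. Where agonist activity was not significant, the response at 1 µM peptide was reported.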

Row | SMILES | IC50 ([1]; read-out: pIC50 (converted)) | EC50 ([2]; read-out: pEC50 (converted)) | Rmax [3] | IC50 ([1]; read-out: IC50) | Ratio IC50 (Homo sapiens) | EC50 ([2]; read-out: EC50) | Drug uptake [4] | Rmax [5]
1 | COC(=O)[C@H](Cc1ccc(O)cc1)NC(=O)[C@H](CCCNC(=N)N)NC(=O)[C@H](CC(C)C)NC(=O)[C@H](CCCNC(=N)N)NC(=O)[C@H](Cc1ccc(O)cc1)NC(=O)[C@@H](N)CCCC[C@H](N)C(=O)N[C@@H](Cc1ccc(O)cc1)C(=O)N[C@@H](CCCNC(=N)N)C(=O)N[C@@H](CC(C)C)C(=O)N[C@@H](CCCNC(=N)N)C(=O)N[C@@H](Cc1ccc(O)cc1)C(N)=O | 93.3 nM | > 316 nM | 49.1% | – | – | – | – | –
2 | CC(C)C[C@H](NC(=O)[C@H](CCCNC(=N)N)NC(=O)[C@H](Cc1ccc(O)cc1)NC(=O)[C@H](N)CCCC[C@@H](N)C(=O)N[C@@H](Cc1ccc(O)cc1)C(=O)N[C@@H](CCCNC(=N)N)C(=O)N[C@@H](CC(C)C)C(=O)N[C@@H](CCCNC(=N)N)C(=O)N[C@@H](Cc1ccc(O)cc1)C(N)=O)C(=O)N[C@@H](CCCNC(=N)N)C(=O)N[C@@H](Cc1ccc(O)cc1)C(N)=O | – | – | 61.5% | 12.7 nM | 30 | 4.6 nM | – | –
3 | CCN(CC)c1ccc2c(-c3ccccc3C(=O)N3CCN(C(=O)CCC(=O)N[C@H](C/C=C\C[C@@H](N)C(=O)N[C@@H](Cc4ccc(O)cc4)C(=O)N[C@@H](CCCNC(=N)N)C(=O)N[C@@H](CC(C)C)C(=O)N[C@@H](CCCNC(=N)N)C(=O)N[C@@H](Cc4ccc(O)cc4)C(N)=O)C(=O)N[C@@H](Cc4ccc(O)cc4)C(=O)N[C@@H](CCCNC(=N)N)C(=O)N[C@@H](CC(C)C)C(=O)N[C@@H](CCCNC(=N)N)C(=O)N[C@@H](Cc4ccc(O)cc4)C(N)=O)CC3)c3ccc(=[N+](CC)CC)cc-3oc2c1 | 70.8 nM | 3.72 nM | 39.3% | – | – | – | – | –
4 | CCN1\C(=C/C=C/C=C/C2=[N+](CCCCCC(=O)N[C@@H](CCCC[C@H](N)C(=O)N[C@@H](Cc3ccc(O)cc3)C(=O)N[C@@H](CCCNC(=N)N)C(=O)N[C@@H](CC(C)C)C(=O)N[C@@H](CCCNC(=N)N)C(=O)N[C@@H](Cc3ccc(O)cc3)C(N)=O)C(=O)N[C@@H](Cc3ccc(O)cc3)C(=O)N[C@@H](CCCNC(=N)N)C(=O)N[C@@H](CC(C)C)C(=O)N[C@@H](CCCNC(=N)N)C(=O)N[C@@H](Cc3ccc(O)cc3)C(N)=O)c3ccc(S(=O)(=O)O)cc3C2(C)C)C(C)(C)c2cc(S(=O)(=O)[O-])ccc21 | – | 95.5 nM | 56.6% | – | – | – | Dose-dependent effect | –
5 | CC(C)C[C@H](NC(=O)[C@H](CCCNC(=N)N)NC(=O)[C@H](Cc1ccc(O)cc1)NC(=O)[C@@H](N)CCCC[C@H](N)C(=O)N[C@@H](Cc1ccc(O)cc1)C(=O)N[C@@H](CCCNC(=N)N)C(=O)N[C@@H](CC(C)C)C(=O)N[C@@H](CCCNC(=N)N)C(=O)N[C@@H](Cc1ccc(O)cc1)C(N)=O)C(=O)N[C@@H](CCCNC(=N)N)C(=O)N[C@@H](Cc1ccc(O)cc1)C(N)=O | 69.2 nM | 83.2 nM | 57.1% | – | – | – | – | –
6 | CC(C)C[C@H](NC(=O)[C@H](CCCNC(=N)N)NC(=O)[C@H](Cc1ccc(O)cc1)NC(=O)[C@H](N)C/C=C\C[C@@H](N)C(=O)N[C@@H](Cc1ccc(O)cc1)C(=O)N[C@@H](CCCNC(=N)N)C(=O)N[C@@H](CC(C)C)C(=O)N[C@@H](CCCNC(=N)N)C(=O)N[C@@H](Cc1ccc(O)cc1)C(N)=O)C(=O)N[C@@H](CCCNC(=N)N)C(=O)N[C@@H](Cc1ccc(O)cc1)C(N)=O | 24 nM | 38 nM | 61% | – | – | – | – | –
7 | COC(=O)[C@H](Cc1ccc(O)cc1)NC(=O)[C@H](CCCNC(=N)N)NC(=O)[C@H](CC(C)C)NC(=O)[C@H](CCCNC(=N)N)NC(=O)[C@H](Cc1ccc(O)cc1)NC(=O)[C@@H](N)CCCC[C@H](N)C(=O)N[C@@H](Cc1ccc(O)cc1)C(=O)N[C@@H](CCCNC(=N)N)C(=O)N[C@@H](CC(C)C)C(=O)N[C@@H](CCCNC(=N)N)C(=O)N[C@@H](Cc1ccc(O)cc1)C(=O)OC | 617 nM | – | – | – | 0.38 | – | – | 11.3%
8 | CCN1\C(=C/C=C/C=C/C2=[N+](CCCCCC(=O)N[C@H](CCCC[C@@H](N)C(=O)N[C@@H](Cc3ccc(O)cc3)C(=O)N[C@@H](CCCNC(=N)N)C(=O)N[C@@H](CC(C)C)C(=O)N[C@@H](CCCNC(=N)N)C(=O)N[C@@H](Cc3ccc(O)cc3)C(N)=O)C(=O)N[C@@H](Cc3ccc(O)cc3)C(=O)N[C@@H](CCCNC(=N)N)C(=O)N[C@@H](CC(C)C)C(=O)N[C@@H](CCCNC(=N)N)C(=O)N[C@@H](Cc3ccc(O)cc3)C(N)=O)c3ccc(S(=O)(=O)O)cc3C2(C)C)C(C)(C)c2cc(S(=O)(=O)[O-])ccc21 | – | 33.1 nM | 65.6% | – | – | – | Dose-dependent effect | –
9 | CCN(CC)c1ccc2c(-c3ccccc3C(=O)N3CCN(C(=O)CCC(=O)N[C@@H](CCCC[C@H](N)C(=O)N[C@@H](Cc4ccc(O)cc4)C(=O)N[C@@H](CCCNC(=N)N)C(=O)N[C@@H](CC(C)C)C(=O)N[C@@H](CCCNC(=N)N)C(=O)N[C@@H](Cc4ccc(O)cc4)C(N)=O)C(=O)N[C@@H](Cc4ccc(O)cc4)C(=O)N[C@@H](CCCNC(=N)N)C(=O)N[C@@H](CC(C)C)C(=O)N[C@@H](CCCNC(=N)N)C(=O)N[C@@H](Cc4ccc(O)cc4)C(N)=O)CC3)c3ccc(=[N+](CC)CC)cc-3oc2c1 | 70.8 nM | – | – | – | – | – | – | 15.9%
10 | CCN(CC)c1ccc2c(-c3ccccc3C(=O)N3CCN(C(=O)CCC(=O)N[C@@H](C/C=C\C[C@H](N)C(=O)N[C@@H](Cc4ccc(O)cc4)C(=O)N[C@@H](CCCNC(=N)N)C(=O)N[C@@H](CC(C)C)C(=O)N[C@@H](CCCNC(=N)N)C(=O)N[C@@H](Cc4ccc(O)cc4)C(N)=O)C(=O)N[C@@H](Cc4ccc(O)cc4)C(=O)N[C@@H](CCCNC(=N)N)C(=O)N[C@@H](CC(C)C)C(=O)N[C@@H](CCCNC(=N)N)C(=O)N[C@@H](Cc4ccc(O)cc4)C(N)=O)CC3)c3ccc(=[N+](CC)CC)cc-3oc2c1 | 69.2 nM | 5.5 nM | 29.2% | – | – | – | – | –
11 | CC(C)C[C@H](NC(=O)[C@H](CCCNC(=N)N)NC(=O)[C@H](Cc1ccc(O)cc1)NC(=O)[C@@H](N)C/C=C\C[C@H](N)C(=O)N[C@@H](Cc1ccc(O)cc1)C(=O)N[C@@H](CCCNC(=N)N)C(=O)N[C@@H](CC(C)C)C(=O)N[C@@H](CCCNC(=N)N)C(=O)N[C@@H](Cc1ccc(O)cc1)C(N)=O)C(=O)N[C@@H](CCCNC(=N)N)C(=O)N[C@@H](Cc1ccc(O)cc1)C(N)=O | 132 nM | 30.2 nM | 44.5% | – | 3.7 | – | – | –
